For eight compounds, Activity results are on record in ChEMBL document CHEMBL1671716, “Antimicrobial susceptibility patterns for recent clinical isolates of anaerobic bacteria in South Korea” (2010).

The first experiment has as its system Clostridium perfringens. In words: Antimicrobial activity against Clostridium perfringens assessed as percent resistant isolates after 48 hrs by agar dilution method in presence of 4 ug/ml beta-lactamase inhibitor Tazobactam. The format is functional. In a few lines:
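CLSI agar dilution on recent Korean clinical anaerobe isolates. Inoculum 10^5 CFU per spot by replicator. Plates incubated in an anaerobic chamber at 37°C for 48 h. For piperacillin plus tazobactam, tazobactam was held constant at 4 μg/ml. Resistance and susceptibility rates derived from MICs.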
For the compound `CCN1CCN(C(=O)N[C@@H](C(=O)N[C@@H]2C(=O)N3[C@@H]2SC(C)(C)[C@@H]3C(=O)O)c2ccccc2)C(=O)C1=O` [PIPERACILLIN], the Activity is listed as 0%.

The subject of a further experiment is Clostridium perfringens. In words: Antimicrobial activity against Clostridium perfringens assessed as percent resistant isolates after 48 hrs by agar dilution method. The format is functional.
In the case of `CCN1CCN(C(=O)N[C@@H](C(=O)N[C@@H]2C(=O)N3[C@@H]2SC(C)(C)[C@@H]3C(=O)O)c2ccccc2)C(=O)C1=O` [PIPERACILLIN], the Activity was 0%. On to `C[C@@H](O)[C@H]1C(=O)N2C(C(=O)O)=C(SCCNC=N)C[C@H]12` [IMIPENEM ANHYDROUS], for which the Activity was determined as 0%.

With `CCC[C@@H]1C[C@@H](C(=O)N[C@@H]([C@H]2O[C@H](SC)[C@H](O)[C@@H](O)[C@H]2O)[C@H](C)Cl)N(C)C1` [CLINDAMYCIN], the Activity was found to be 7%. Regarding `CO[C@@]1(NC(=O)Cc2cccs2)C(=O)N2C(C(=O)O)=C(COC(N)=O)CS[C@@H]21` [CEFOXITIN], the Activity turned out to be 0%. Regarding `Cc1ncc([N+](=O)[O-])n1CCO` [METRONIDAZOLE], the Activity is 0%.

`CO[C@@]1(NC(=O)C2SC(=C(C(N)=O)C(=O)O)S2)C(=O)N2C(C(=O)O)=C(CSc3nnnn3C)CS[C@@H]21` (some centres undefined) [CEFOTETAN]: the Activity was 0%. For the compound `O=C(N[C@H](CO)[C@H](O)c1ccc([N+](=O)[O-])cc1)C(Cl)Cl` [CHLORAMPHENICOL], the Activity turned out to be 0%.

Take `C[C@@H](O)[C@H]1C(=O)N2C(C(=O)O)=C(S[C@@H]3CN[C@H](C(=O)N(C)C)C3)[C@H](C)[C@H]12` [MEROPENEM]: the Activity worked out at 0%.
